Source: ChEMBL document CHEMBL1147111, “In vitro and in vivo activities of synthetic trioxolanes against major human schistosome species” (Antimicrob Agents Chemother, 2007)
Activity calls are given as the source filed them. No cut-off for these calls is given here.

Columns and labels:
Schistosoma mansoni [1] = test: Antischistosomal activity against NMRI mouse juvenile Schistosoma mansoni infection model assessed as reduction of total worm burden at 200 mg/kg, po after 28 days; type: functional; design: scale not given: the % may be the effect or the level left
Summary of the method: (§1)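 Juvenile-infection model: mice carrying Liberian-strain S. mansoni got one oral dose at day 21 postinfection, as a suspension in 7% Tween 80/3% ethanol. There were 3–5 per group, plus untreated controls. Necropsy by exsanguination followed 28 days after treatment. Liver and mesenteric-vein worms were collected, sexed and counted. Total and female burden reductions were calculated versus controls, with Kruskal-Wallis testing.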

Schistosoma mansoni [2] = test: Antischistosomal activity against NMRI mouse adult Schistosoma mansoni infection model assessed as reduction of total worm burden at 400 mg/kg, po after 28 days; type: functional; design: scale not given: the % may be the effect or the level left
Summary of the method: (§2)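 Mice with a Liberian-strain S. mansoni infection were dosed at 49 days postinfection with a single oral dose of compound suspended in 7% Tween 80/3% ethanol. Groups held 3–5 animals, with untreated controls. At 28 days posttreatment, animals were killed by bleeding. Worms in liver and mesenteric veins were removed, sexed and counted. Reductions were calculated against controls and tested by Kruskal-Wallis.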

Schistosoma mansoni [3] = test: Antischistosomal activity against NMRI mouse juvenile Schistosoma mansoni infection model assessed as reduction of female worm burden at 200 mg/kg, po after 28 days; type: functional; design: scale not given: the % may be the effect or the level left; summary of the method: as §1
Schistosoma mansoni [4] = test: Antischistosomal activity against NMRI mouse adult Schistosoma mansoni infection model assessed as number of cured mouse at 400 mg/kg, po after 28 days; type: functional, organism-based; design: dose 400 mg/kg; summary of the method: as §2
Schistosoma mansoni [5] = test: Antischistosomal activity against NMRI mouse juvenile Schistosoma mansoni infection model assessed as number of cured mouse at 200 mg/kg, po after 28 days; type: functional, organism-based; design: dose 200 mg/kg; summary of the method: as §1
Schistosoma mansoni [6] = test: Antischistosomal activity against NMRI mouse adult Schistosoma mansoni infection model assessed as reduction of female worm burden at 400 mg/kg, po after 28 days; type: functional; design: scale not given: the % may be the effect or the level left; summary of the method: as §2
Schistosoma mansoni [7] = test: Antischistosomal activity against Syrian golden hamster adult Schistosoma mansoni infection model assessed as reduction of total worm burden at 100 mg/kg, po after 28 days; type: functional; design: scale not given: the % may be the effect or the level left
Summary of the method: (§3)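 Hamsters infected with Liberian-strain S. mansoni were treated once orally at 21 days (juvenile lines) or 49 days (adult lines) postinfection. Doses were 50, 100 or 200 mg/kg, in 7% Tween 80/3% ethanol suspension. Groups had 3–4 animals, with untreated controls. After 28 days, animals were bled out. Worms from liver and mesenteric veins were sexed and counted, and cures and burden reductions versus controls were recorded (Kruskal-Wallis).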

Schistosoma mansoni [8] = test: Antischistosomal activity against Syrian golden hamster adult Schistosoma mansoni infection model assessed as reduction of female worm burden at 100 mg/kg, po after 28 days; type: functional; design: scale not given: the % may be the effect or the level left; summary of the method: as §3
Schistosoma mansoni [9] = test: Antischistosomal activity against Syrian golden hamster juvenile Schistosoma mansoni infection model assessed as reduction of female worm burden at 200 mg/kg, po after 28 days; type: functional; design: scale not given: the % may be the effect or the level left; summary of the method: as §3
Schistosoma mansoni [10] = test: Antischistosomal activity against Syrian golden hamster juvenile Schistosoma mansoni infection model assessed as reduction of total worm burden at 100 mg/kg, po after 28 days; type: functional; design: scale not given: the % may be the effect or the level left; summary of the method: as §3
Schistosoma mansoni [11] = test: Antischistosomal activity against Syrian golden hamster juvenile Schistosoma mansoni infection model assessed as number of cured mouse at 50 mg/kg, po after 28 days; type: functional, organism-based; design: dose 50 mg/kg; summary of the method: as §3
Schistosoma mansoni [12] = test: Antischistosomal activity against Syrian golden hamster juvenile Schistosoma mansoni infection model assessed as reduction of female worm burden at 100 mg/kg, po after 28 days; type: functional; design: scale not given: the % may be the effect or the level left; summary of the method: as §3
Schistosoma mansoni [13] = test: Antischistosomal activity against Syrian golden hamster adult Schistosoma mansoni infection model assessed as reduction of female worm burden at 50 mg/kg, po after 28 days; type: functional; design: scale not given: the % may be the effect or the level left; summary of the method: as §3
Schistosoma mansoni [14] = test: Antischistosomal activity against Syrian golden hamster adult Schistosoma mansoni infection model assessed as number of cured mouse at 100 mg/kg, po after 28 days; type: functional, organism-based; design: dose 100 mg/kg; summary of the method: as §3
Schistosoma mansoni [15] = test: Antischistosomal activity against Syrian golden hamster adult Schistosoma mansoni infection model assessed as number of cured mouse at 50 mg/kg, po after 28 days; type: functional, organism-based; design: dose 50 mg/kg; summary of the method: as §3
Schistosoma mansoni [16] = test: Antischistosomal activity against Syrian golden hamster juvenile Schistosoma mansoni infection model assessed as number of cured mouse at 100 mg/kg, po after 28 days; type: functional, organism-based; design: dose 100 mg/kg; summary of the method: as §3
Schistosoma mansoni [17] = test: Antischistosomal activity against Syrian golden hamster adult Schistosoma mansoni infection model assessed as reduction of female worm burden at 200 mg/kg, po after 28 days; type: functional; design: scale not given: the % may be the effect or the level left; summary of the method: as §3
Schistosoma mansoni [18] = test: Antischistosomal activity against Syrian golden hamster juvenile Schistosoma mansoni infection model assessed as reduction of total worm burden at 200 mg/kg, po after 28 days; type: functional; design: scale not given: the % may be the effect or the level left; summary of the method: as §3
Schistosoma mansoni [19] = test: Antischistosomal activity against Syrian golden hamster juvenile Schistosoma mansoni infection model assessed as reduction of female worm burden at 50 mg/kg, po after 28 days; type: functional; design: scale not given: the % may be the effect or the level left; summary of the method: as §3
Schistosoma mansoni [20] = test: Antischistosomal activity against Syrian golden hamster adult Schistosoma mansoni infection model assessed as number of cured mouse at 200 mg/kg, po after 28 days; type: functional, organism-based; design: dose 200 mg/kg; summary of the method: as §3
Schistosoma mansoni [21] = test: Antischistosomal activity against Syrian golden hamster juvenile Schistosoma mansoni infection model assessed as reduction of total worm burden at 50 mg/kg, po after 28 days; type: functional; design: scale not given: the % may be the effect or the level left; summary of the method: as §3
Schistosoma mansoni [22] = test: Antischistosomal activity against Syrian golden hamster adult Schistosoma mansoni infection model assessed as reduction of total worm burden at 50 mg/kg, po after 28 days; type: functional; design: scale not given: the % may be the effect or the level left; summary of the method: as §3

SMILES	Activity (Schistosoma mansoni [1])	Activity (Schistosoma mansoni [2])	Activity (Schistosoma mansoni [3])	Activity (Schistosoma mansoni [4])	Activity (Schistosoma mansoni [5])	Activity (Schistosoma mansoni [6])	further results
C1CCC2(CC1)OOC1(O2)C2CC3CC(C2)CC1C3 (configuration not stated)	82%	29.1%	79.2%	inactive	inactive	29.3%	
C1CCC2(CC1)COC1(CCCCC1)OO2	0%		0%		inactive		
C1CCC2(CC1)OCC1(O2)C2CC3CC(C2)CC1C3 (configuration not stated)	2%		4.8%		inactive		
Oc1ccc([C@H]2CC[C@]3(CC2)OO[C@]2(O3)C3CC4CC(C3)CC2C4)cc1	95.4%	52.2%	96.2%	inactive	inactive	64.9%	Activity (Schistosoma mansoni [7]): 52.4%; Activity (Schistosoma mansoni [8]): 41.2%; Activity (Schistosoma mansoni [9]): 86.4%; Activity (Schistosoma mansoni [10]): 84%; Activity (Schistosoma mansoni [11]): inactive; Activity (Schistosoma mansoni [12]): 80.5%; Activity (Schistosoma mansoni [13]): 36.7%; Activity (Schistosoma mansoni [14]): inactive; Activity (Schistosoma mansoni [15]): inactive; Activity (Schistosoma mansoni [16]): inactive; Activity (Schistosoma mansoni [17]): 69.7%; Activity (Schistosoma mansoni [18]): 86.5%; Activity (Schistosoma mansoni [19]): 78.7%; Activity (Schistosoma mansoni [20]): inactive; Activity (Schistosoma mansoni [21]): 82.7%; Activity (Schistosoma mansoni [22]): 46.6%
C1CCC2(CC1)COC1(O2)C2CC3CC(C2)CC1C3 (configuration not stated)	0%		0%		inactive		
